Compound activity deposited in PubChem by The Scripps Research Institute Molecular Screening Center.
Only some compounds are listed: those with a hit (about 4.3% of all), similar ones and a draw of the others.
OX1R antag-1: blocks the human orexin 1 receptor; O43613; CHO/OX1R cells, Fluo-8 calcium fluorescence, orexin A; inhibition, % at 5 µM; hit rate 0.43% among 330,000; AID 434989;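 active = inhibition above its plate's threshold, mean inhibition of all tested compounds on the plate plus 3 SD, cut at about 37% in these data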;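 also: 0% = orexin A challenge wells and 100% = SB-334867-A antagonist wells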
CHO parental Ca: signal in parental CHO cells, OX1R antagonist counter-screen | hit rate 0.63% among 330,000 | AID 463079 | parental CHO-K1, ATP-induced calcium, Fluo-8 fluorescence | inhibition, % at 5.6 µM;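 active = inhibition above that plate's mean sample inhibition plus 3 SD, cut at about 26% in these data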;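 also: 0% = ATP-challenged DMSO wells and 100% = DMSO wells without ATP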
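Measured by: calcium-sensitive Fluo-8 fluorescence / Test system: CHO parental line / Controls: ATP-challenged DMSO wells low, unchallenged DMSO wells high / Measure: % inhibition / Compound: single nominal dose of 5.6 µM per compound / Replicates: single well per compound, no replicates / Reagent: ATP as calcium-mobilizing challenge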
TAAR1 antagonist: human TAAR1 antagonism; hit rate 1.5% among 360,000; inhibition, % at 3 µM; CHO RD-HGA16 TAAR1, Fluo-8 calcium fluorescence, antagonist; AID 624466; Q96RJ0;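 active = inhibition above a per-plate cutoff, the mean inhibition of test compounds on that plate plus 3 SD, cut at about 49% in these data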;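 also: 0% = DMSO plus EC80 beta-PEA response and 100% = DMSO alone without agonist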
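Test system: CHO RD-HGA16 cells bearing hTAAR1 | Reagent: β-PEA, EC80 | Compound dosing: 3 µM, single point | Schedule: Dye loading 75 min at 37 °C, then 30 min room temperature | Signal: Calcium fluorescence with Fluo-8 | Evaluation: Percent inhibition of PEA-evoked calcium signal, max/basal emission ratio | Control set: DMSO-only wells and EC80 β-PEA-stimulated wells | Repeats: Singlicate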
TAAR1 ag: human TAAR1 agonism. Q96RJ0. CHO RD-HGA16 TAAR1, Fluo-8 calcium fluorescence; vehicle wells 0%, saturating PEA agonist 100%. activation, % at 3 µM. hit rate 0.99% among 360,000;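 active = activation above the mean activation of all test compounds in the run plus 3 SD, cut at about 38% in these data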
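System: CHO RD-HGA16 cells carrying human TAAR1 plus Gα16; Incubation: 17-24 h seeding, 75 min 37 °C dye, 30 min RT; Measured by: Fluo-8 fluorescence, 5 s baseline then 140 s kinetic read; Control set: DMSO and PEA EC100; Replication: single well for each compound.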
OX1R antag-2: antagonists of human orexin 1 receptor (OX1R); O43613; OX1R-expressing cells, FRET antagonist read-out; inhibition, % at 6.6 µM; hit rate 1.8% among 330,000; AID 485270; in the data active = inhibition mostly above about 38%, no sharp cut-off; inactive = mostly below about 40%;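 also: 0% = agonist challenge alone and 100% = reference antagonist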
GalR3 antag: human GalR3 antagonism | hit rate 0.44% among 360,000 | HEK293 GalR3-CNG cAMP membrane potential fluorescence; galR3 body fused to GalR1 C-terminus | inhibition, % at 3 µM | O60755;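 active = inhibition above the screen-wide average plus 3 SD, cut at about 13% in these data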;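 also: forskolin and galanin both at EC90 stimulate the cells; cAMP rise reported by CNG channel membrane potential dye signal; 0% = forskolin plus galanin with DMSO and 100% = forskolin alone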
Target sequence (O60755 1-299 limits assumed): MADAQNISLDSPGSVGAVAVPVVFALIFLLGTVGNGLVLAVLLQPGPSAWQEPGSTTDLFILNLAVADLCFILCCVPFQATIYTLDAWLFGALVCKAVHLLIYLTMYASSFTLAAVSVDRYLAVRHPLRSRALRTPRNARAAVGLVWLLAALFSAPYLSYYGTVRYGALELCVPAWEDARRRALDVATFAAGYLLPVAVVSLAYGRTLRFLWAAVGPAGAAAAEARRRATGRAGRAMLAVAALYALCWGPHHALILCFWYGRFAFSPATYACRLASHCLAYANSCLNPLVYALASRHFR
TAAR1 ag conf: confirmation of human TAAR1 agonists; CHO RD-HGA16 TAAR1, Fluo-8 calcium fluorescence; scaled: DMSO 0%, maximal phenethylamine 100%; activation, % at 3 µM; shares compounds with TAAR1 ag; AID 651783; hit rate 82% among 2,400;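 active = activation above a cutoff set at the run's mean compound activation plus 3 SD, cut at about 39% in these data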
Ga16 nonsel ag: nonselective agonism, TAAR1 counter-screen | shares compounds with TAAR1 ag | CHO-Ga16 parental, Fluo-8 calcium fluorescence; normalized to maximal ATP response, DMSO zero | activation, % at 3 µM | hit rate 50% among 2,400;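 active = activation above the run cutoff, the mean activation over all tested wells plus 3 SD, cut at about 12% in these data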;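 also: 0% = DMSO wells and 100% = maximal ATP response on the peak over basal ratio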
TAAR1 desensitize: human TAAR1 agonist that also desensitizes the receptor. shares compounds with TAAR1 ag. CHO RD-HGA16 hTAAR1, Fluo-8 calcium, beta-PEA response inhibition. inhibition, % at 3 µM. hit rate 46% among 2,400. AID 651951;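 active = inhibition above the run cutoff, the mean inhibition of all test compounds plus 3 SD, cut at about 49% in these data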;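 also: beta-PEA stimulus applied at its EC80; loss of beta-PEA calcium signal after compound pretreatment read as receptor desensitization; 0% = DMSO with beta-PEA at EC80 and 100% = DMSO alone without agonist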
Ga16 antag count: nonselective Ga16 antagonist in TAAR1 agonist counter-screen; CHO-Ga16 ATP-induced calcium, Fluo-8 fluorescence; AID 651952; hit rate 39% among 2,400; shares compounds with TAAR1 ag; inhibition, % at 3 µM;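 active = inhibition above the plate's mean compound inhibition plus 3 SD, computed per plate, cut at about 22% in these data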;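 also: 0% = EC80 ATP with DMSO and 100% = DMSO wells without ATP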
* marks the source's active call; other numbers are inactive results; nt = no result shown.

SMILES | OX1R antag-1 | CHO parental Ca | TAAR1 antagonist | TAAR1 ag | OX1R antag-2 | GalR3 antag | TAAR1 ag conf | Ga16 nonsel ag | TAAR1 desensitize | Ga16 antag count
O=C(O)c1ccc(Nc2cnc3ccccc3n2)cc1 | -4 | -3 | -2 | 11 | 18 | -4 | nt | nt | nt | nt
CCOC(=O)C(NCCc1ccc(F)cc1)(NC(=O)CC)C(F)(F)F (configuration not stated) | -12 | -18 | 18 | 51* | 6 | -3 | 64* | 6 | 10 | -3
O=C(CC(=O)Nc1ccc(Cl)cc1Cl)Nc1ccc(Cl)cc1Cl | 2 | -7 | -16 | -2 | -5 | -5 | nt | nt | nt | nt
CC(=O)Nc1cccc(O)c1 | -8 | -8 | -5 | 1 | 13 | 1 | nt | nt | nt | nt
CNC(=O)COc1coc(CN2CCN(c3ccccc3F)CC2)cc1=O | -5 | -8 | 6 | 0 | 4 | -7 | nt | nt | nt | nt
CCc1ccc(S(=O)(=O)Nc2c(C)nc3nc[nH]n3c2=O)cc1 | 2 | 0 | 6 | -2 | 1 | -8 | nt | nt | nt | nt
C=CC(=O)NC1CCCCN(CCC)C1=O (configuration not stated) | nt | nt | 2 | 0 | nt | 0 | nt | nt | nt | nt
Cc1ccc(C(=O)Nc2ccc(Br)cc2)cc1S(=O)(=O)Nc1ccccn1 | -7 | -8 | 0 | 66* | 6 | -1 | 10 | 5 | 6 | 15
C[C@H]1[C@H](c2ccccc2)Oc2cccc(NCCc3ccccc3)c2S(=O)(=O)N1Cc1cccc(F)c1 | nt | nt | 7 | 61* | nt | 3 | 41* | 4 | 2 | 3
O=C(c1cccc(NC2=NC3CS(=O)(=O)CC3S2)c1)N1CCN(c2ncccn2)CC1 (configuration not stated) | 7 | 4 | -9 | 2 | -2 | nt | nt | nt | nt | nt
COC(=O)C1=C(C)N(Cc2cccc(C(F)(F)F)c2)C(=NCc2ccc(OC)cc2)NC1c1ccccc1C(F)(F)F (configuration not stated) | nt | nt | 6 | 6 | nt | -6 | nt | nt | nt | nt
NCCc1c(-c2ccccc2)n(-c2ccccc2)c2ccccc12 | nt | nt | 63* | 61* | nt | -12 | 85* | 51* | 96* | 34*
O=C(Cn1cnc2c(oc3ccccc32)c1=O)NCCc1ccccc1 | -50 | -23 | nt | nt | 13 | 1 | nt | 2 | nt | 1
CCC(C)(C)NC(=O)C(c1cccc(OC)c1)N(C(=O)c1ccn[nH]1)c1cccc(OC)c1 (configuration not stated) | -17 | -20 | 39 | 50* | 23 | -1 | 26 | 14* | 39 | 28*
NS(=O)(=O)c1ccc(O)c(N2C(=O)c3cccc4c(C(=O)O)ccc(c34)C2=O)c1 | -6 | 4 | -1 | 4 | 35 | -1 | nt | nt | nt | nt
CC(CCc1ccccc1)NC(=O)c1ccccc1C(=O)O (configuration not stated) | 0 | -9 | -12 | 48* | 5 | -8 | 63* | 20* | 2 | 2
CC(C(=O)NC(C)(C)C)n1c(-c2ccc3c(c2)OCO3)nc2ccccc21 (configuration not stated) | nt | nt | -35 | 1 | nt | -5 | nt | nt | nt | nt
O=C(c1ccccc1)N1CCC(c2nc(-c3ccc(S(=O)(=O)NCC4CCCO4)cc3)no2)CC1 (configuration not stated) | 8 | -4 | 33 | 43* | 20 | -2 | 10 | 10 | 16 | 27*
O=C(/C(=N/N=C/c1ccc(O)c(O)c1)c1ccccc1)c1ccccc1 | -5 | 21 | 7 | 5 | 6 | -4 | nt | nt | nt | nt
